Experimental data published in ChEMBL document CHEMBL1156783, “Synthesis, biological evaluation, X-ray structure, and pharmacokinetics of aminopyrimidine c-jun-N-terminal kinase (JNK) inhibitors” (J Med Chem, 2010).
pIC50: −log10 of the molar value. The source made the active and inactive calls. The calls are words filed in the database; no cut-off is given here.

Assays:
[1] = Inhibition of p38 kinase by time resolved fluorescence assay
Summary of the method: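 Commercial recombinant p38 in a homogeneous time-resolved fluorescence biochemical assay run per an earlier protocol. IC50 is the average of three or more experiments.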

[2] = biological target: Mitogen-activated protein kinase 10 (Homo sapiens, UniProt P53779); test: Inhibition of JNK3 by time resolved fluorescence assay
Chain of Mitogen-activated protein kinase 10 (P53779 whole entry): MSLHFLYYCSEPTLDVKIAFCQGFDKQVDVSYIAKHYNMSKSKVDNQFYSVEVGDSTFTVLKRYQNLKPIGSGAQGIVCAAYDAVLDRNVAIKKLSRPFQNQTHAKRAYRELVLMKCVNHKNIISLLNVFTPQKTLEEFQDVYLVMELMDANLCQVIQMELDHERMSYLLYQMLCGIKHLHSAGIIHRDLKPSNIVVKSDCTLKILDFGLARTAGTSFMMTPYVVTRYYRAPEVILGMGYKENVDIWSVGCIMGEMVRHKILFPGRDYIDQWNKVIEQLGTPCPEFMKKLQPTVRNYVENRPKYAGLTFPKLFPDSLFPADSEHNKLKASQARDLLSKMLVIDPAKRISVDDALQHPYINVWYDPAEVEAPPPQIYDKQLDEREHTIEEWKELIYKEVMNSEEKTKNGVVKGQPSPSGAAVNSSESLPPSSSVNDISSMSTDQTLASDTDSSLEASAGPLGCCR

[3] = biological target: Mitogen-activated protein kinase 8 (Homo sapiens, UniProt P45983); test: Inhibition of JNK1 by time resolved fluorescence assay
Chain of Mitogen-activated protein kinase 8 (P45983 whole entry): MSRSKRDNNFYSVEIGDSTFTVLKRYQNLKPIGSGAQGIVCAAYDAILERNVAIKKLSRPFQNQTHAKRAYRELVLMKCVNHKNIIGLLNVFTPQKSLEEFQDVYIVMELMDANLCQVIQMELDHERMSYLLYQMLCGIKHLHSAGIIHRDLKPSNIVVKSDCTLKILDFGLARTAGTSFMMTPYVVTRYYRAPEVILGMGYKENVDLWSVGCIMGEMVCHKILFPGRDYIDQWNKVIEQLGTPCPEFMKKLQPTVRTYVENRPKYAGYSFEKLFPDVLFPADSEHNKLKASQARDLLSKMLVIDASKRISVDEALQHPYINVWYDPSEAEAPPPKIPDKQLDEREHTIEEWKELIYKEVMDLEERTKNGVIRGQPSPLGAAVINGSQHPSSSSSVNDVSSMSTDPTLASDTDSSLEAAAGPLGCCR

[4] = biological target: Mitogen-activated protein kinase kinase kinase 9 (Homo sapiens) (UniProt P80192); test: Inhibition of MLK1 at 3 uM
Summary of the method: (§1)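 Counterscreen in a biochemical panel of 400 kinases. Each kinase was tested at a single inhibitor level of 3 μM, and percent inhibition was recorded.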

[5] = biological target: Mitogen-activated protein kinase kinase kinase 2 (Homo sapiens) (UniProt Q9Y2U5); test: Inhibition of MAPK3K2 at 3 uM; summary of the method: as §1
[6] = biological target: Dual specificity mitogen-activated protein kinase kinase 4 (Homo sapiens) (UniProt P45985); test: Inhibition of MKK4 at 3 uM
Chain of Dual specificity mitogen-activated protein kinase kinase 4 (Homo sapiens) (P45985 whole entry): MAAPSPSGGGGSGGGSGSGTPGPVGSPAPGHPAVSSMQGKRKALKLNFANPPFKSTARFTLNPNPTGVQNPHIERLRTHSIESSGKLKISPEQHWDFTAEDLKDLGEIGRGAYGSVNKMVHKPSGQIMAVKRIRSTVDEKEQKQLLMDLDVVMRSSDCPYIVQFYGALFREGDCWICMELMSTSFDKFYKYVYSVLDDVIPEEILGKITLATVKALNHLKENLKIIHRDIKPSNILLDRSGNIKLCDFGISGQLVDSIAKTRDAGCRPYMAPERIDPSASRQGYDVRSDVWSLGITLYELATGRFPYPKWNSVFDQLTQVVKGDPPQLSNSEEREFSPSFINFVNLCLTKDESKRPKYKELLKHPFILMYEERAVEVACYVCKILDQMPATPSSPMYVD

[7] = biological target: Dual specificity mitogen-activated protein kinase kinase 7 (Homo sapiens) (UniProt O14733); test: Inhibition of MKK7 at 3 uM
[8] = biological target: Mitogen-activated protein kinase kinase kinase 4 (Homo sapiens) (UniProt Q9Y6R4); test: Inhibition of MAPK3K4 at 3 uM; summary of the method: as §1
Chain of Mitogen-activated protein kinase kinase kinase 4 (Homo sapiens) (Q9Y6R4 whole entry): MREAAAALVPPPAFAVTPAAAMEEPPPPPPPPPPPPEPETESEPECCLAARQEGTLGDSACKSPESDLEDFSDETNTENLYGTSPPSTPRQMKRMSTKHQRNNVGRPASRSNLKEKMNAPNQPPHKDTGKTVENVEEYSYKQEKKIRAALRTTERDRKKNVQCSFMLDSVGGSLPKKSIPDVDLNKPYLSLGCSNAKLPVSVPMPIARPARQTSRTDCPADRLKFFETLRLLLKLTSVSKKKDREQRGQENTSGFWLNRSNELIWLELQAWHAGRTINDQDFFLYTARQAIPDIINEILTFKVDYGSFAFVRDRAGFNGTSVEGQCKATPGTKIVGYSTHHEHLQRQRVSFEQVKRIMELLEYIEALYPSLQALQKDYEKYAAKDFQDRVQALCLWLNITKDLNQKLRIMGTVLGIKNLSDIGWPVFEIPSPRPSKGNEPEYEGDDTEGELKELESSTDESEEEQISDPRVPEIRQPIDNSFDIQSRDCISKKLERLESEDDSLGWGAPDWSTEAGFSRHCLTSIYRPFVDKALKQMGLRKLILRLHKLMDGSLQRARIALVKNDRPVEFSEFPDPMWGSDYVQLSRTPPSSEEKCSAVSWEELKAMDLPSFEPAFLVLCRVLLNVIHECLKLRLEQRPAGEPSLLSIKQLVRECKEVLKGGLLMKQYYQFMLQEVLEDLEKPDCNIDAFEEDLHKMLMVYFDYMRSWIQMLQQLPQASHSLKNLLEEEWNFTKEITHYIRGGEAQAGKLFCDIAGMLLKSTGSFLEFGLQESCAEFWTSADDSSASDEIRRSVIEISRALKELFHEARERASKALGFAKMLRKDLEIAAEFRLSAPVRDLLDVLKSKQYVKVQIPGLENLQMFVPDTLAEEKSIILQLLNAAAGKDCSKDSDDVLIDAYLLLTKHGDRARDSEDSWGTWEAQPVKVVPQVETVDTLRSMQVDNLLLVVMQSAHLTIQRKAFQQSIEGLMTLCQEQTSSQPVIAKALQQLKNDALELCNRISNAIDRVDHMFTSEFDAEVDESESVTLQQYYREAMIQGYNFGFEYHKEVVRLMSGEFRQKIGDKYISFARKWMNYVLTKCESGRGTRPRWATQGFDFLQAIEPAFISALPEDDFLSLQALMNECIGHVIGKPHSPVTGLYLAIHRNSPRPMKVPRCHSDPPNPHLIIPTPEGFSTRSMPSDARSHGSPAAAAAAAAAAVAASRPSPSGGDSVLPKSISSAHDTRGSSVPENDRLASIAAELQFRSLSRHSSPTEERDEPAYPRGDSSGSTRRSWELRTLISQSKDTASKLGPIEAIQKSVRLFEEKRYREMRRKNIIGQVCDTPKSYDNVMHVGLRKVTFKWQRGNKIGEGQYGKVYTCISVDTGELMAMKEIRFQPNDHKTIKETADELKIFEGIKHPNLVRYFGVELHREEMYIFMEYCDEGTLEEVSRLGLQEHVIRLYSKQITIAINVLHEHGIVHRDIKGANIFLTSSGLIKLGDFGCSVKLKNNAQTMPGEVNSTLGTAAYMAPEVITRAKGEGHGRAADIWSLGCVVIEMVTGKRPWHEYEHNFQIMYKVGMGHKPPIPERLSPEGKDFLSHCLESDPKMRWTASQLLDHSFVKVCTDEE

[9] = Inhibition of c-jun phosphorylation in rat INS-1 cells; assay type: cell-based; settings: INS1
[10] = biological target: Mitogen-activated protein kinase kinase kinase 1 (Homo sapiens) (UniProt Q13233); test: Inhibition of MAPK3K1 at 3 uM; summary of the method: as §1
[11] = biological target: Mitogen-activated protein kinase kinase kinase 11 (Homo sapiens) (UniProt Q16584); test: Inhibition of MLK3 at 3 uM; summary of the method: as §1
[12] = biological target: Mitogen-activated protein kinase kinase kinase 3 (Homo sapiens) (UniProt Q99759); test: Inhibition of MAPK3K3 at 3 uM; summary of the method: as §1
Chain of Mitogen-activated protein kinase kinase kinase 3 (Homo sapiens) (Q99759 whole entry): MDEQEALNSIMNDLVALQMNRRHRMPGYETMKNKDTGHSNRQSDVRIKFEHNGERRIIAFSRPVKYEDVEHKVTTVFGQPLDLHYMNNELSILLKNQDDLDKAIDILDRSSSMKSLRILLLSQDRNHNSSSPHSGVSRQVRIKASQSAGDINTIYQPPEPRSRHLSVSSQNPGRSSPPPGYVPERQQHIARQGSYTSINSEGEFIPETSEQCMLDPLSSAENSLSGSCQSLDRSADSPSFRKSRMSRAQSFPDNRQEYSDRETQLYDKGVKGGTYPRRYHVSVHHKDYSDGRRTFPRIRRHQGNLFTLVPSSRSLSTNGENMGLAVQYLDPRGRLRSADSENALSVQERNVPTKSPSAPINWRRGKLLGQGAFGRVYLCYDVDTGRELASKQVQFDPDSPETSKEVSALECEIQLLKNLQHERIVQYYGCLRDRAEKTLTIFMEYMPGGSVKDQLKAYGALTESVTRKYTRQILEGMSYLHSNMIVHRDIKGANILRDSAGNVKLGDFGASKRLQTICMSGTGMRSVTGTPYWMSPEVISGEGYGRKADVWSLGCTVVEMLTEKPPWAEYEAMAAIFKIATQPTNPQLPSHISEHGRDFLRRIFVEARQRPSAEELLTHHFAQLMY

[13] = Inhibition of streptozotocin-induced H2O2 production in rat INS1(823/13) cells treated 30 mins before streptozotocin challenge measured after 4 hrs; assay type: functional, cell-based
Summary of the method: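 Rat insulinoma INS1 823/13 cells in RPMI 1640 with 10% FBS were plated and left overnight at 37 °C. Compound in DMSO was added 30 min before 4 mM STZ and kept through 4 h of STZ at 37 °C. Cells were loaded with 5 μM CM-H2DCFDA for 1 h, and fluorescence was read at 495/525 nm. Signal was normalized to STZ alone. A 12-point curve was fitted by four-parameter regression over four biological replicates run in duplicate.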

[14] = biological target: Mitogen-activated protein kinase kinase kinase 5 (Homo sapiens) (UniProt Q99683); test: Inhibition of ASK1 at 3 uM
[15] = biological target: Mitogen-activated protein kinase kinase kinase 10 (Homo sapiens) (UniProt Q02779); test: Inhibition of MLK2 at 3 uM; summary of the method: as §1
[16] = biological target: CYP2C9 (Homo sapiens, UniProt P11712); test: Inhibition of human CYP2C9 at 10 uM after 15 mins; assay type: ADME
Chain of CYP2C9 (P11712 whole entry): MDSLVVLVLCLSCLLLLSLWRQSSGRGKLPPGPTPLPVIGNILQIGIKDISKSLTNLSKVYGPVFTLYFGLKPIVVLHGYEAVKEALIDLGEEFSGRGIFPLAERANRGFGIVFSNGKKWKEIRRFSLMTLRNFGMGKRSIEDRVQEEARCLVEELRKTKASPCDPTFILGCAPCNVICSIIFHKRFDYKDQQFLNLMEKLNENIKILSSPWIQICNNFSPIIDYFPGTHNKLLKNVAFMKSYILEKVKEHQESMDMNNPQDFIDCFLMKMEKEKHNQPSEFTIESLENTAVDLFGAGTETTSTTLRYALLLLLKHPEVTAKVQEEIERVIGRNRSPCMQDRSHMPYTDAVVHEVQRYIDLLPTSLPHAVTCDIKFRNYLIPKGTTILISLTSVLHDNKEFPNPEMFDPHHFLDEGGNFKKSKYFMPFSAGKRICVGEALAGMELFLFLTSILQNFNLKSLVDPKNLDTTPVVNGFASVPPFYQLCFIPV

[17] = Plasma clearance in Sprague-Dawley rat at 1 mg/kg, iv and 2 mg/kg, po; assay type: ADME, organism-based
Summary of the method: (§2)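 Sprague-Dawley rats (n = 3) given 1 mg/kg i.v. and 2 mg/kg oral gavage. Blood was drawn into EDTA at 5, 15, 30 min and 1, 2, 4, 6, 8 h. Plasma proteins were precipitated with acetonitrile and drug was measured by LC-MS/MS. Cmax, AUC, t1/2, CL, Vd and oral bioavailability came from noncompartmental analysis.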

[18] = Volume of distribution in Sprague-Dawley rat at 1 mg/kg, iv and 2 mg/kg, po; assay type: ADME, organism-based; settings: in vivo; summary of the method: as §2
[19] = Metabolic stability in mouse liver microsomes at 1 uM by LC-MS/MS analysis; assay type: ADME, Microsome
[20] = biological target: CYP2D6 (Homo sapiens, UniProt P10635); test: Inhibition of human CYP2D6 at 10 uM after 15 mins; assay type: ADME
Chain of CYP2D6 (P10635 whole entry): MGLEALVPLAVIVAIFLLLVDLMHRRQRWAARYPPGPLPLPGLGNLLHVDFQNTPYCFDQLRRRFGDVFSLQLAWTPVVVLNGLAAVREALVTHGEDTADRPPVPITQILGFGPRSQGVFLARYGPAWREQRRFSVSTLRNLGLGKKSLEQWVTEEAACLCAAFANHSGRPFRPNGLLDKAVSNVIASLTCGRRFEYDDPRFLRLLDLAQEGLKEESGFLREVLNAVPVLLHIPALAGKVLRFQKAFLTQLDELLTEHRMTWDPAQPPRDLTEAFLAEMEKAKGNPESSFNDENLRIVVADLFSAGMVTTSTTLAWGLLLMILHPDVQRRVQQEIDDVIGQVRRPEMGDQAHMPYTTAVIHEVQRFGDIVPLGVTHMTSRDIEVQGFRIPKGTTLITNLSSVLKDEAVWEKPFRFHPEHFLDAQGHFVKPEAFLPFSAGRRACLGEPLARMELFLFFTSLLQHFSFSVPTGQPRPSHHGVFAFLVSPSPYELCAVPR

[21] = Cmax in Sprague-Dawley rat at 2 mg/kg, po; assay type: ADME, organism-based; set-up: dose 2 mg/kg, route oral; settings: in vivo
[22] = system: Liver microsomes; test: Metabolic stability in human liver microsomes at 1 uM by LC-MS/MS analysis; assay type: ADME, Microsome
[23] = Half life in Sprague-Dawley rat at 1 mg/kg, iv and 2 mg/kg, po; assay type: ADME, organism-based; settings: in vivo; summary of the method: as §2
[24] = biological target: CYP3A4 (Homo sapiens, UniProt P08684); test: Inhibition of human CYP3A4 at 10 uM after 15 mins; assay type: ADME
Chain of CYP3A4 (P08684 whole entry): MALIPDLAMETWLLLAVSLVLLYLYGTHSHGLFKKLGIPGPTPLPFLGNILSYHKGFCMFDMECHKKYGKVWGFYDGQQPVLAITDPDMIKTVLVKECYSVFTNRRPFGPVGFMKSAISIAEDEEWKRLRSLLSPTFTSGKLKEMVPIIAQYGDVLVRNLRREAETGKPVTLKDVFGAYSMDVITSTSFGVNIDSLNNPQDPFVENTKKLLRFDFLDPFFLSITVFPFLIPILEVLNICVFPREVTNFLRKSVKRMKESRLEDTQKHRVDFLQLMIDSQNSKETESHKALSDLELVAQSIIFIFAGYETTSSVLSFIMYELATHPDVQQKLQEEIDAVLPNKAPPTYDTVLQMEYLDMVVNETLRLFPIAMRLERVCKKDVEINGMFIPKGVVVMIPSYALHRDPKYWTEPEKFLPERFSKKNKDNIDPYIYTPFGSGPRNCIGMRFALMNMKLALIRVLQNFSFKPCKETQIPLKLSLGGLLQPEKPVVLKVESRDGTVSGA

[25] = biological target: T1, CYP1A2 (Homo sapiens, UniProt P05177); test: Inhibition of human CYP1A2 at 10 uM after 15 mins; assay type: ADME
T1 sequence (P05177 whole entry): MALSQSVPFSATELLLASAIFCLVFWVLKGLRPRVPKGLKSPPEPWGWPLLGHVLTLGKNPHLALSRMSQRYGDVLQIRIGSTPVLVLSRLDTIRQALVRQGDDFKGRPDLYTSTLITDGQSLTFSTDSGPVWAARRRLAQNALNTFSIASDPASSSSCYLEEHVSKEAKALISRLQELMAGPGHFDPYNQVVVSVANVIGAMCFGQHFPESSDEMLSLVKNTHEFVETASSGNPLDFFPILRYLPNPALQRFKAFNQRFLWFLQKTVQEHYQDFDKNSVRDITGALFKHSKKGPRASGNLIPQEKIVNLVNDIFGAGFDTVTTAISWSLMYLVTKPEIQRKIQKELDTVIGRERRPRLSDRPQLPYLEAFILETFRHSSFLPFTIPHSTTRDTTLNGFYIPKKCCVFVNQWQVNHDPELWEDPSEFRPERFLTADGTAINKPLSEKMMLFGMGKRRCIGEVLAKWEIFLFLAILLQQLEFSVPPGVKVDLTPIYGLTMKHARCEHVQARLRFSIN

[26] = AUC in Sprague-Dawley rat at 2 mg/kg, po; assay type: ADME, organism-based; set-up: dose 2 mg/kg, route oral; settings: plasma
[27] = system: Rattus norvegicus; test: Oral bioavailability in Sprague-Dawley rat at 2 mg/kg; assay type: ADME, organism-based; settings: in vivo; summary of the method: as §2
[28] = system: Liver microsomes; test: Metabolic stability in rat liver microsomes at 1 uM by LC-MS/MS analysis; assay type: ADME, Microsome
[29] = Selectivity ratio of IC50 for JNK1 over IC50 for p38 kinase
[30] = Selectivity ratio of IC50 for JNK3 over IC50 for p38 kinase
[31] = system: Jurkat; test: Inhibition of IL-2 release in human Jurkat cells at 10 uM; assay type: functional
[32] = system: Plasma; test: Protein binding in human plasma; assay type: ADME, cell-free
[33] = system: Plasma; test: Protein binding in mouse plasma; assay type: ADME, cell-free
[34] = system: Plasma; test: Protein binding in rat plasma; assay type: ADME, cell-free
[35] = system: Plasma; test: Protein binding in dog plasma; assay type: ADME, cell-free, Canis lupus familiaris
[36] = system: Plasma; test: Protein binding in monkey plasma; assay type: ADME, cell-free, Macaca mulatta; settings: rhesus monkey

Row | SMILES | pIC50 [1] | pIC50 [2] | pIC50 [3] | pIC50 [9] | inhibition at 0.25 h, 10 µM [16] [%] | clearance [17] [mL/min/kg] | Vd [18] [L/kg] | Stability [19] [min] | inhibition at 0.25 h, 10 µM [20] [%] | Cmax [21] [nM] | Stability [22] [min] | half-life [23] [h] | inhibition at 0.25 h, 10 µM [24] [%] | inhibition at 0.25 h, 10 µM [25] [%] | AUC [26] [µM·h] | F [27] [%] | Stability [28] [min] | other results
1 | c1cc(-c2ccnc(Nc3ccc(-n4ccnn4)cc3)n2)cc(N2CCOCC2)c1 | < 4.70 | 6.44 | 6.91 | – | – | – | – | – | – | – | – | – | – | – | – | – | – | –
2 | Fc1cc(-c2cc[nH]/c(=N/c3ccc(-n4cnc(N5CCOCC5)n4)cc3)n2)cc(N2CCOCC2)c1 | < 4.70 | – | – | 7.27 | – | – | – | – | – | – | – | – | – | – | – | – | – | Activity [4]: inactive; Activity [5]: inactive; Activity [6]: inactive; Activity [7]: inactive; Activity [8]: inactive; Activity [10]: inactive; Activity [11]: inactive; Activity [12]: inactive; pIC50 [13]: 9.09; Activity [14]: inactive; Activity [15]: inactive
3 | CN1CCN(c2ncn(-c3ccc(Nc4nccc(-c5cc(F)cc(N6CCOCC6)c5)n4)cc3)n2)CC1 | < 4.70 | 6.88 | 6.99 | 6.59 | – | – | – | – | – | – | – | – | – | – | – | – | – | –
4 | Cn1nnc(-c2ccc(Nc3nccc(-c4cc(C#N)cc(N5CCOCC5)c4)n3)cc2)n1 | < 4.70 | 6.85 | 7.35 | – | 7 | 44 | 3.3 | 26 | 10 | 70 | 17 | 1.9 | 15 | -1 | 0.24 | 14 | 11 | –
5 | NC(=O)c1ccc(Nc2nccc(-c3ccccc3)n2)cc1 | < 4.70 | – | – | – | – | – | – | – | – | – | – | – | – | – | – | – | – | –
6 | c1cncc(-c2ncn(-c3ccc(Nc4nccc(-c5cccc(N6CCOCC6)c5)n4)cc3)n2)c1 | < 4.70 | – | 7.01 | – | – | – | – | – | – | – | – | – | – | – | – | – | – | –
7 | Cc1ncn(-c2ccc(Nc3nccc(-c4cc(C#N)cc(N5CCOCC5)c4)n3)cc2)n1 | < 4.70 | 7.10 | 7.27 | 7.05 | – | – | – | – | – | – | – | – | – | – | – | – | – | Ratio IC50 [29]: > 135; Ratio IC50 [30]: > 135
8 | N#C/C(=C1/Nc2ccccc2S1)c1ccnc(NCCc2cccnc2)n1 | – | – | – | – | – | – | – | – | – | – | – | – | – | – | – | – | – | inhibition at 10 µM [31]: 90%
9 | Cc1ncn(-c2ccc(Nc3nccc(-c4cccc(N5CCOCC5)c4)n3)cc2)n1 | < 4.70 | 6.41 | 6.95 | 6.55 | 43 | 10 | 0.4 | 5 | 4 | 950 | 18 | 0.8 | 48 | 39 | 2 | 25 | 17 | –
10 | N#Cc1cc(-c2ccnc(Nc3ccc(-n4cnc(-c5ccccn5)n4)cc3)n2)cc(N2CCOCC2)c1 | < 4.70 | 7.10 | 7.41 | – | -2 | 3 | 0.6 | 51 | -4 | 500 | 29 | 3 | 33 | 15 | 5.9 | 27 | 47 | –
11 | CS(=O)(=O)Nc1ccc(-c2ccnc(Nc3ccc(-n4ccnn4)cc3)n2)cc1 | < 4.70 | 8.40 | 7.80 | 6.68 | – | – | – | – | – | – | – | – | – | – | – | – | – | –
12 | CS(=O)(=O)Nc1ccc(-c2ccnc(Nc3ccc(S(N)(=O)=O)cc3)n2)cc1 | < 4.70 | – | – | – | – | – | – | – | – | – | – | – | – | – | – | – | – | –
13 | Fc1cc(-c2ccnc(Nc3ccc(-n4cnc(N5CCOCC5)n4)cc3)n2)cc(N2CCOCC2)c1 | – | – | 7.00 | – | 75 | 20 | 2.5 | 21 | 4 | 300 | 26 | 2.4 | 89 | 70 | 1.4 | 45 | 41 | PPB [32]: 92%; PPB [33]: 92%; PPB [34]: 98%; PPB [35]: 96%; PPB [36]: 96%
